What was measured:
[1] = test system: MS2 coat protein; test: apparent Kd, MS2 coat protein; higher = weaker binding; RNA-MaP array; theophylline 2 mM where present
Method in brief: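 Designs were transcribed by stalled E. coli RNA polymerase on Illumina sequencing-chip clusters. They were titrated with SNAP-549-labelled MS2 coat protein from 0.7 or 1.5 nM, doubling to 3 µM, without and then with constant ligand. Buffer: 100 mM Tris-HCl pH 7.5, 80 mM KCl, 4 mM MgCl2, BSA, DTT, yeast tRNA, Tween-20. Green signal was normalised to red-channel RNA signal and control-cluster median Fmax. Apparent Kd is the median of filtered per-cluster binding-curve fits.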

[2] = test system: MS2 coat protein; test: apparent Kd, MS2 coat protein; higher = weaker binding; RNA-MaP array
Method in brief: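 With or without input ligand, designed RNAs transcribed on an Illumina sequencing chip from sequenced DNA templates were incubated at room temperature with fluorescently labeled MS2 coat protein at 1.5 nM to 3 μM. The buffer was Tris-HCl pH 7.5 with KCl, MgCl2, BSA, DTT, tRNA and Tween20, and incubation ran 0.8–1.5 h at the lowest and 10–20 min at the highest concentrations. Apparent Kd is reported as the median of fits to binding curves from individual clusters. Designs measured on fewer than 10 clusters are not included.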

[3] = designed as: OFF switch for theophylline, no ligand
[4] = ligand present: theophylline, designed as: OFF switch for theophylline
[5] = designed as: ON switch for theophylline, no ligand
[6] = ligand present: theophylline, designed as: ON switch for theophylline
[7] = designed as: OFF switch for flavin mononucleotide, no ligand
[8] = ligand present: flavin mononucleotide, designed as: OFF switch for flavin mononucleotide

Row | Sequence | apparent Kd [1, 3] [nM] | apparent Kd [1, 4] [nM] | further results
1 | ACAUGAACAUGAGGAUCACCCAUGUGGGAUACCAGCGUGUAUGAGCGCCCUUGGCAGCUCAUGACAUGAGGAUCACCCAUGUUGG | 262 | 453 | 
2 | GGUGUAUCCAUCGAUACCAGCCACCACCGAUAGACCACAUGAGGAUCACCCAUGUUGGGUGGCCCUUGGCAGCGGUGGCUGUGCC |  |  | apparent Kd [1, 5]: 317 nM; apparent Kd [1, 6]: 172 nM
3 | AUACACCUCGUCCAGGCAAUCUUUAGUGAUACCAGCUAACUCCGUGGCCCUUGGCAGCACAUGAGGAUCACCCAUGUGCGACAUC | 11.1 | 11.8 | 
4 | UUUGCACAUGAGGAUCACCCAUGUACAGAUACCAGCCUCAUCUACGGCCCUUGGCAGCUGAGACAAUGGUGACAUGAUGGGCUUU | 12.1 | 32.6 | 
5 | AGACAUGAGGAUCACCCAUGUAGUACGGAUACCAGAUCCAGAUGUAUCCCUUGGCAGCUGUGGUACAGCGUUGCAACGCUCCUAG | 16 | 15.3 | 
6 | AGCCUAUUACAUGAGGAUCACCCAUGUGAUACCAGUCAGGAAACUGACCCUUGGCAGCGCAUGAGGAUCACCCAUGCGCGAGGCA | 11 | 11.9 | 
7 | AUCGUACCUGGUGAUACCAGCAAUUGCUCGUGACAUGAGGAUCACCCAUGUGACCAGUGAUGCCCUUGGCAGCAUGGUCGGUGCA |  |  | apparent Kd [1, 5]: 68.7 nM; apparent Kd [1, 6]: 27.2 nM
8 | UGACAUUGCUGCGAUACCAGACAUGAGGAUCACCCAUGUACCAAGAAAACGUACAUAAAUGUCCCUUGGCAGCGCAGCAAUGUCU | 524 | 1360 | 
9 | UAUAUGGUGAUGGAUACCAGCAGAGAAAACGUUUAUCCUAACAUGAGGAUCACCCAUGUAUGCCCUUGGCAGCUGUUGUUAUAUA | 37.9 | 29.7 | 
10 | AUCGUACCUGAUGAUACCAGCAUGUGCUCGUAACAUGAGGAUCACCCAUGUGAUCAGUGAUGCCCUUGGCAGCAUGAUCGGUGCA |  |  | apparent Kd [1, 5]: 169 nM; apparent Kd [1, 6]: 19.3 nM
11 | GUCAGUAGAACAGAUACCAGUCAAAGGCUGUGAUCUCAUAACAUGAGGAUCACCCAUGUUGACCCUUGGCAGCUGUGGGCGAGGG | 45.2 | 391 | 
12 | UACAUGAGGAUCACCCAUGUAUACAUGGAUACCAGCGACAAUGGGCGCCCUUGGCAGCUAGUGGAUGGAGGGUGGCCACAGUACU | 70.2 | 71.8 | 
13 | AGACAUGAGGAUCACCCAUGUAGUACGGAUACCAGAUCCAGAUGCGUCCCUUGGCAGCUGUAGUACAGCGUUACAUCGCUCGUAG | 20.8 | 32.1 | 
14 | AAGCAGGGUGUAAAAUAAAUAAUCACUGAUACCAGACUAUGAGAUGUCCCUUGGCAGCAGAAACAUGAGGAUCACCCAUGUAAUA | 22.7 | 32.3 | 
15 | ACGUCAACCCUUAUGUUGAUGCAAGACGAUACCAGCCUGGAUACAGGCCCUUGGCAGCGUCAACAUGAGGAUCACCCAUGUAAUA |  |  | apparent Kd [1, 5]: 82.8 nM; apparent Kd [1, 6]: 118 nM
16 | AAUAAGUACUUUGAUACCAGCCUGCCAUCAUGCUAAUUUACAUGAGGAUCACCCAUGUUAGGCCCUUGGCAGCAAAGUGCAAUAA | 12.5 | 25.6 | 
17 | UACAUGAGGAUCACCCAUGUAUGAAUAGAUACCAGCGAAAAUAAGCGCCCUUGGCAGCUAGUGAAUAAAGGGUGGGUAAAAUAAU | 9.18 | 19.9 | 
18 | UCGUCCUCCGCAAGGAGGAGGAGUUGCGAUACCAGCACGGUAACGUGCCCUUGGCAGCGCACAUGAGGAUCACCCAUGUGGUGUU | 214 | 489 | 
19 | AAAGAUACCAGAGAUACCAGCCAAAAUUAAAAUAAAACCUCACAUGAGGAUCACCCAUGUGGCCCUUGGCAGCUCCCUUGGCAGC | 12.5 | 53.7 | 
20 | GAUUGACAUGAGGAUCACCCAUGUAGCGUAUGGUGACUUCUGAAGGAUAUUAAUGCAGUGGCGGUUAAGAAGGUCAGCUAAUCG |  |  | apparent Kd [2, 7]: 45.7 nM; apparent Kd [2, 8]: 35 nM
21 | AGCGAUGACUGAGGAUAUGCUGUUAGGACAUUGCAACAUGAGGAUCACCCAUGUGAAGGCCGUCAGCAGAAGGCAGUACGUGGA |  |  | apparent Kd ([2]; designed as: ON switch for flavin mononucleotide, no ligand): 6.08 nM; apparent Kd ([2]; ligand present: flavin mononucleotide, designed as: ON switch for flavin mononucleotide): 4.75 nM
22 | GCAAAGUGAUCGGCCGCCACUGCAAUGCUUAAUGGAGGUCCACAUGAGGAUCACCCAUGUCUUCCCAGGACCGGGAUCUCGAGUU |  |  | apparent Kd ([2]; designed as: ON switch for tryptophan, no ligand): 60.7 nM; apparent Kd ([2]; ligand present: tryptophan, designed as: ON switch for tryptophan): 66.9 nM
23 | AUCAGUCAAGAAGGAUAUGCAAUAUCCUGGCACGUAGACAUGAGGAUCACCCAUGUGCAGGCUAAGCAGAAGGUCUUAGAAGGU |  |  | apparent Kd [2, 7]: 16 nM; apparent Kd [2, 8]: 9.8 nM
24 | UCACUACAGUAGAAGGUAGGUACAUGAGGAUCACCCAUGUGGUAGGGAGAUUUACACUGUUUCGCUAAGGAUAUACUGGCCAAU |  |  | apparent Kd [2, 7]: 207 nM; apparent Kd [2, 8]: 125 nM
25 | AAAAUCUGGUGAGGAUAUUGUUGAUGAUACAAACAAGAAGGCACGUUGACAUAGCGGGACAACAUGAGGAUCACCCAUGUCACU |  |  | apparent Kd [2, 7]: 46.6 nM; apparent Kd [2, 8]: 42.1 nM
